In ChEMBL document CHEMBL1799915, “Antitubercular chromones and flavonoids from Pisonia aculeata” (2011):
≈ marks a conversion by molar mass, not a printed value.

Test system: Mycobacterium tuberculosis
Test: Antitubercular activity against Mycobacterium tuberculosis H37Rv after 2 weeks by agar plate assay
Assay type: functional
Details: 336 h
Summary of the method: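 Inoculum from colonies suspended in 7H9 broth, adjusted to McFarland no. 1, then diluted; 33 μL spotted per quadrant. Incubated 35 °C, 10% CO2. MIC = lowest concentration giving complete growth inhibition, read by eye.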

Compound	MIC
COc1cc(O)c2c(=O)cc(C)oc2c1 [EUGENIN]	103 mg/L (≈ 500 µM)
COc1cc(/C=C/C(=O)NC[C@H](O)c2ccc(O)cc2)ccc1O	50 mg/L (≈ 152 µM)
COc1c(O)cc2occc(=O)c2c1O [PISONIN C]	80 mg/L (≈ 384 µM)
Cc1c(O)c(C)c2occc(=O)c2c1O [LEPTORUMOL]	82.9 mg/L (≈ 402 µM)
CC[C@@H](CO)NCCN[C@@H](CC)CO [ETHAMBUTOL]	6.25 mg/L (≈ 30.6 µM)
Cc1c(O)c(C)c2c(c1O)C(=O)C[C@@H](c1ccccc1O)O2	20 mg/L (≈ 66.6 µM)
COc1c(O)c(C)c2occ(-c3ccccc3O)c(=O)c2c1O [PISONIANONE]	≥ 175 mg/L
COc1cc2occc(=O)c2c(O)c1OC [PISONIN A]	≥ 100 mg/L
Cc1cc(=O)c2c(O)c3c(cc2o1)OCO3 [PISONIN E]	≥ 190 mg/L
Cc1c(O)cc(O)c2c1O[C@H](c1ccccc1O)CC2=O [PISONIVANONE]	12.5 mg/L (≈ 43.7 µM)
COc1c(O)cc2oc(C)cc(=O)c2c1O [PISONIN B]	25 mg/L (≈ 113 µM)
O=c1ccoc2cc3c(c(O)c12)OCO3 [PISONIN D]	≥ 236 mg/L
COc1c(O)cc2c(c1O)C(=O)C[C@@H](c1ccccc1)O2 [DIHYDROOROXYLIN A]	50 mg/L (≈ 175 µM)
Cc1cc(=O)c2c(O)cc(O)cc2o1 [NOREUGENIN]	110 mg/L (≈ 572 µM)
